# Compound activity from PubChem BioAssay.
# ARFGAP1 inhibitor = rat ARFGAP1 inhibition; Q62848; Arfgap1-stimulated ARF1 GTP hydrolysis, GDP FP detection; inhibition, % at 16.5 µM; actives 0.26% (n = 360,000); AID 651572;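 active = inhibition above a per-plate limit, mean inhibition of low control wells plus 3 SD, cut at about 25% in these data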;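 also: 0% = DMSO wells with enzyme and 100% = wells lacking Arfgap1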
#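 system = rat Arfgap1 catalytic domain, aa 1-136 | technique = FP, GDP Alexa 633 tracer displaced from anti-GDP antibody, 620/688 nm | compound = one concentration, 16.5 µM, DMSO 1.26% | medium = HEPES-based buffer, pH 7.5 | timing = compound-enzyme preincubation 20 min, reaction 120 min, detection 60 min, 25 °C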
# ASAP1 inh = inhibitors of human ASAP1 ArfGAP activity; Q9ULH1; ASAP1-stimulated ARF1 GTP hydrolysis, GDP FP detection; inhibition, % at 16.5 µM; actives 0.19% (n = 360,000); in the data active = inhibition above about 25%;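 also: 0% = vehicle with enzyme and substrate and 100% = no enzyme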
# Exocytosis inh = lytic granule exocytosis inhibition; inhibition, % at 10 µM; TALL-104 LAMP-1 surface exposure, flow cytometry; cells stimulated with thapsigargin and PMA; actives 0.66% (n = 360,000);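 active = inhibition above about 55%, limit read from the data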
# NRP1-CendR mod = NRP-1/CendR interaction modulation. O14786. FAM-RPARPAR peptide binding to NRP-1, fluorescence polarization. inhibition, % at 25 µM. actives 0.85% (n = 360,000). AID 602438;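 active = inhibition or corrected inhibition above about 18%, plus a signal ratio from 0.5 to 1.5, limit read from the data, passing the limit was not always enough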
# V-ATPase pHluor = alters yeast V-ATPase proton transport. S. cerevisiae, pHLuorin cytosolic pH fluorescence. response, % at 10 µM. actives 0.37% (n = 350,000). AID 504577; in the data active = response mostly above about 7.3%, no sharp cut-off; inactive = mostly below about 5.4%; also: actives read high
# ASAP1 inh confirm = ASAP1 inhibition confirmed. shares compounds with ASAP1 inh. ASAP1-stimulated Arf1 GTPase, GDP fluorescence polarization. inhibition, % at 16.5 µM. actives 37% (n = 620);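 active = mean inhibition over triplicates exceeds the hit threshold derived for the earlier primary screening run, cut at about 25% in these data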
# ARFGAP1 confirm = rat ARFGAP1 inhibition, confirmed | shares compounds with ARFGAP1 inhibitor | ARFGAP1-stimulated ARF1 GTP hydrolysis, GDP tracer FP | AID 651608 | inhibition, % at 16.5 µM | actives 30% (n = 890);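 active = average inhibition over triplicates above the hit cutoff set in the earlier primary screen, cut at about 25% in these data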;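 also: 0% = Arfgap1 plus ARF1-GTP with DMSO and 100% = wells lacking Arfgap1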
# Starred values were filed as active, the others as inactive; · = no result given. Hits are enriched below; roughly 2.2% of the tested compounds scored in any of these assays.
SMILES,ARFGAP1 inhibitor,ASAP1 inh,Exocytosis inh,NRP1-CendR mod,V-ATPase pHluor,ASAP1 inh confirm,ARFGAP1 confirm
COc1ccc(/C=N\NC(=O)c2ccc([N+](=O)[O-])c(C)c2)cc1COc1ccccc1C(N)=O,78*,47*,1,-14,4,88*,123*
C=CCn1c(SCC(=O)NCCCC)nc2scc(-c3ccco3)c2c1=O,-13,-7,3,-65,-1,·,·
CN(Cc1ccccc1F)C(=O)CN1c2cccc3cccc(c23)S1(=O)=O,29*,30*,-7,-16,2,41*,51*
Cn1nc(C(C)(C)C)cc1C(=O)NCC1CCN(C(=O)C(=O)c2cc3ccccc3o2)CC1,12,6,·,·,·,·,·
CCOC(=O)/C=C/C(=O)OCC(=O)N1CCN(C(=O)c2ccco2)CC1,-4,9,-3,-1,-3,·,·
COc1ccc(/C=N\NC(=O)c2cc3c(ccc4ccccc43)o2)cc1O,28*,72*,17,-6,-4,96*,76*
O=C(CCC(=O)c1ccc(F)cc1)NN1C(=O)NC2(CCCCC2)C1=O,11,5,-3,-10,1,·,·
O=C(NC1CC1)C1CC(=O)N(c2cccc(Cl)c2Cl)C1 (centres undefined),4,15,-9,3,3,·,·
COc1ccccc1C=NNC(=O)NN=Cc1ccccc1OC,57*,30*,1,12,2,53*,67*
CCc1ccc(OCC(=O)N2CCc3ccccc32)cc1,-16,26*,8,1,-1,10,·
CCN(CC)C(=O)C1=C(C)N(Cc2ccc(F)cc2)C(=O)C(CC(=O)NCc2ccco2)C1 (centres undefined),5,-2,-1,-8,-2,·,·
COc1cccc(/C=N/Nc2ccccc2C(=O)O)c1O,1,-5,-2,-5,1,·,·
CCOC(=O)C1=NOC(COc2ccccc2C=O)C1 (centres undefined),-4,-3,-3,-2,-2,·,·
O=c1[nH]c(Nc2ccccc2Cl)cc2ccccc12,29*,48*,-11,-10,-5,8,5
O=C(Nc1ccc(-c2cc3ccccc3oc2=O)c(Cl)c1)c1cccnc1,62*,46*,0,-23,5,59*,82*
COc1cccc(/C=N/NC(=O)N/N=C/c2cccc(OC)c2O)c1O,64*,31*,19,4,-4,81*,95*
Cn1c(=O)c2cc(NCc3ccccc3)nnc2n(C)c1=O,28*,44*,0,10,0,9,0
C=CCO[C@H]1CN(C(=O)OC)[C@@H](c2ccccc2Br)C[C@H]1OCC=C,6,-10,·,·,·,·,·
O=C(Nc1nc2ccccc2n1CCN1CCOCC1)c1ccc(Cn2cc([N+](=O)[O-])cn2)o1,9,-1,-14,7,1,·,·
CCCN1CCC(NC(=S)Nc2ccc(OC)c(OC)c2)CC1,-10,-1,10,5,-2,·,·
O=C(COC(=O)Cn1cnc2ccccc21)Nc1ccc(F)c(F)c1,2,1,-12,-1,0,·,·
O=C(Nc1ccc(-c2nc3ccc(NC(=O)c4cccs4)cc3[nH]2)cc1)c1cccs1,73*,37*,5,0,-25,74*,124*
OCC1SC(O)C(O)C(O)C1O (centres undefined),-6,8,·,·,·,·,·
COc1cc(-c2cc(NC=O)c3ncc(-c4ccc(C(C)=O)cc4)n3c2)cc(OC)c1OC,12,13,-4,-126,·,·,·
Cc1cc([N+](=O)[O-])c(C)cc1-c1ccc(/C=N/NC(=O)Cn2nnnc2N)o1,67*,65*,3,-24,-1,1,35*
SMILES,ARFGAP1 inhibitor,ASAP1 inh,Exocytosis inh,NRP1-CendR mod,V-ATPase pHluor,ASAP1 inh confirm,ARFGAP1 confirm
C[n+]1c(-c2ccc(C=NNC(=O)c3ccc(C(=O)NN=Cc4ccc(-c5cn6ccccc6[n+]5C)cc4)cc3)cc2)cn2ccccc21,66*,42*,34,·,3,50*,90*
COc1ccc(C)cc1NC(=O)c1c([N+](=O)[O-])cnn1C,5,13,7,-5,3,·,·
Cc1ccc(S(=O)(=O)N(C)C)cc1NC(=O)C1CCN(C(=O)Nc2ccccc2)CC1,3,0,-1,1,1,·,·
O=C(Nc1cccc(-c2cn3ccccc3n2)c1)c1cc2ccccc2oc1=O,47*,36*,37,-28,0,62*,72*
COc1ccc(/C=N/NC(=O)c2cc3c(ccc4ccccc43)o2)cc1OC,76*,102*,6,13,3,115*,82*
Cc1ccc2nc(SCC(=O)N3CCC(C)CC3)nc(=O)n2c1,62*,37*,2,-7,-2,43*,69*
COC(=O)c1ccc(NC(=O)c2cn(-c3ccccc3)nc2-c2ccncc2)cc1,30*,31*,-2,4,-4,51*,61*
O=C(Nc1nnc(-c2ccc3c(c2)OCCO3)o1)c1ccc(Cc2ccccc2)cc1,92*,133*,2,-14,-2,139*,155*
COc1cc(-c2c(C(=O)c3ccccc3)[nH]c(N)c2C(=O)NCCc2c[nH]c3ccccc23)ccc1F,12,10,·,·,·,·,·
CCN1CCN(Cc2ccc(NC(=O)c3ccc(C)c(NC(=O)c4c[nH]c5cc(C(F)(F)F)ccc5c4=O)c3)cc2C(F)(F)F)CC1,45*,43*,24,-1,1,53*,70*
C#CCNC(=O)C[C@H]1C[C@@]2(C(=O)OC)C(=C[C@H](C3CCCC3)O[C@@H]2C)N(Cc2ccccc2)C1=O,-1,1,·,·,·,·,·
Cc1ccc([N+](=O)[O-])cc1-c1ccc(/C=C(\C#N)c2[nH]nc(N)c2C#N)o1,45*,41*,5,-12,-1,56*,58*
CCOc1ccc(C(=O)Nc2cc(-c3nc4ccccc4[nH]3)ccc2Cl)cc1[N+](=O)[O-],109*,69*,19,-6,0,123*,151*
C[C@@H]1CN([C@@H](C)CO)C(=O)CCCn2cc(nn2)CO[C@H]1CN(C)C(=O)Nc1ccccc1F,-11,-16,·,·,·,·,·
NC(=O)C1CCN(C2=C(Cl)C(=O)c3ccccc3C2=O)CC1,29*,41*,30,22,3,17,1
COC(=O)c1cc2c(-c3ccccc3)c(C)c3ccccn3c-2c1C(=O)OC,2,-12,-2,-15,-3,·,·
COc1ccc(-n2nc(C(=O)NCC(=O)NCc3ccc(F)cc3)c3ccccc3c2=O)cc1OC,139*,43*,-1,-17,0,49*,88*
